HNF4A DNA FP: change in binding of human HNF4 alpha to DNA. P41235. HNF4a-FITC DNA binding, fluorescence polarization, 1 h. activity change, % at 10 µM. actives 0.3% (n = 360,000); in the data active = activity change above about 30%, passing the limit was not always enough
SENP1 FRET inh: inhibitors of human SENP1 SUMO protease catalytic domain; Q9P0U3; recombinant SENP1 catalytic domain, CyPet-SUMO1-YPet FRET cleavage; inhibition, % at 10 µM; actives 0.21% (n = 360,000); AID 624204;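 active = inhibition at least 30% at 10 µM, raw YFP signal under a set limit, fluorescence ratio 0.5 to 1.5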
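Test system: human SENP1 catalytic domain; medium: Tris pH 8 buffer plus EDTA, NaCl, BME, BSA, NP40, catalase; incubation: 50 min reaction at room temperature; technique: FRET, CFP and YFP emission; controls: no-enzyme low control and enzyme-plus-DMSO high control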
Rpn11 block: inhibitors of human proteasome Rpn11; O00487; human 26S proteasome, Ub4-pepOG fluorescence polarization; 20S core pre-blocked with epoxomicin; calls only at 20 µM; actives 0.59% (n = 360,000); AID 588493;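 active = inhibition at 20 µM, scaled to each plate's controls, above about 33%, limit read from the data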
UBC9 SUMO inh: blocks human SUMOylation mediated by UBC9. P63279. HTRF SUMOylation assay, SAE1/SAE2 + UBC9, in vitro. inhibition, % at 35 µM. actives 0.36% (n = 290,000); in the data active = inhibition above about 50%, passing the limit was not always enough; inconclusive = no clear call, values can overlap the other calls
CSN inh: blocks human CSN-mediated cullin deneddylation | actives 0.38% (n = 360,000) | Q92905 | AID 651999 | inhibition, % at 12.5 µM | Purified CSN, SCF-Nedd8-OG deneddylation, fluorescence polarization;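 active = pattern-corrected inhibition above about 35%, with an unprinted fluorescence ratio check between 0.5 and 1.5, limit read from the data, passing the limit was not always enough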
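Detection – fluorescence polarization · System – HEK293T-derived human Csn5 enzyme · Controls – substrate-only high control, full reaction low control · Timing – 90 min, room temperature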
TPT1 inhibitor: C. albicans TPT1 enzyme inhibition; recombinant caTPT1, FP RNA substrate dephosphorylation; inhibition, % at 5 µM; actives 0.81% (n = 300,000); AID 1962;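 active = inhibition above the mean of all tested compounds plus 3 SD, set per screening campaign, cut at about 24% in these data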
Rpn11 inh conf: confirmation of human proteasome Rpn11 inhibitors; shares compounds with Rpn11 block; purified human 26S proteasome, Ub4-pepOG fluorescence polarization; proteasome pretreated with epoxomicin; inhibition, % at 20 µM; actives 29% (n = 1,900)
MMP-2 counter-1: MMP-2 (human) inhibition counter-screen | shares compounds with Rpn11 block | recombinant MMP-2, FRET peptide cleavage fluorescence | inhibition, % at 20 µM | actives 4% (n = 1,900) | AID 602330;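 also: human MMP-2 activated beforehand with APMA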
Thrombin FP: blocks bovine thrombin, flagging nonselective RPN11 hits; shares compounds with Rpn11 block; bovine thrombin cleavage of Ub4-pepOG, fluorescence polarization; inhibition, % at 20 µM; actives 13% (n = 1,900); AID 602333;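 active = mean inhibition at least 40% at 20 µM, or signal 3 deviations below plate average, so some actives read negative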
Target sequence (P00735 whole entry, looked up): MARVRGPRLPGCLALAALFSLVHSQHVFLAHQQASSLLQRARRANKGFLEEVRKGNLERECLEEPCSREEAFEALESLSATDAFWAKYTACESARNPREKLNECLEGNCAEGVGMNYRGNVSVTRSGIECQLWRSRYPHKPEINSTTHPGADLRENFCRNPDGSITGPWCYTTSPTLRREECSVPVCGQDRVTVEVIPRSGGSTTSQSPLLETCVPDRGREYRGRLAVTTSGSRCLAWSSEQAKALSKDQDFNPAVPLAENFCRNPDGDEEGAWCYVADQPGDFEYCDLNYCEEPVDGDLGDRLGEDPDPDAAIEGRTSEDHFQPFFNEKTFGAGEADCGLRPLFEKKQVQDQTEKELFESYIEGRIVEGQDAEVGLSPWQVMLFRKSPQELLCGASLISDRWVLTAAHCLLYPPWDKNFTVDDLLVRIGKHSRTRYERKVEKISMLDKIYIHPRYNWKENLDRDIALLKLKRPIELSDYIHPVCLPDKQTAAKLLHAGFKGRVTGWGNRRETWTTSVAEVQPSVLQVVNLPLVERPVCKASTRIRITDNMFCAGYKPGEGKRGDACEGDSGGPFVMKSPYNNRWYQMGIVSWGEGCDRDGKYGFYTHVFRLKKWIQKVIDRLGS
CSN5 deneddyl: Csn5 (human) deneddylation inhibition, single-concentration validation; inhibition, % at 16.6 µM; Csn5 deneddylation of SCF-Nedd8OG, fluorescence polarization, 90 min; shares compounds with CSN inh; actives 62% (n = 540); in the data active = inhibition above about 50%
MMP-2 counter-2: MMP-2 (human) inhibition, counter-screen for CSN hits. shares compounds with CSN inh. actives 33% (n = 540). inhibition, % at 16.6 µM. recombinant MMP-2, FRET substrate fluorescence, 60 min. AID 720655;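 active = corrected plate-normalized z-score of 5 or more, or -5 or less, or inhibition of 15% or more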
Thrombin counter: blocks bovine thrombin in a CSN deneddylation counter-screen. inhibition, % at 16.6 µM. actives 49% (n = 540). shares compounds with CSN inh. bovine thrombin cleavage of Ub4-pepOG, fluorescence polarization. AID 720656;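 active = inhibition at or above a set limit, with a fluorescence interference ratio between 0.5 and a set maximum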
Hits are given with their value; n = inactive; u = inconclusive; x = no result given; + = active, no number; ! = repeats disagree. Rows were chosen to be rich in hits. Some 1.8% of all compounds tested hit in one or more screens of this group. Rule as the data show it, unless noted: active = inhibition above about 40%; inactive = the rest.

SMILES	HNF4A DNA FP	SENP1 FRET inh	Rpn11 block	UBC9 SUMO inh	CSN inh	TPT1 inhibitor	Rpn11 inh conf	MMP-2 counter-1	Thrombin FP	others
COc1ccc(N2C(=O)/C(=C/c3ccc(C)o3)C(=O)NC2=S)c(OC)c1	n	n	+	n	n	n	n	n	40
Cc1ccc(N2C(=O)NC(=O)/C(=C/c3ccoc3)C2=O)cc1	n	n	+	56	88	x	144	n	n
CC(C)CCOP(N)(=O)Oc1ccccc1 (stereo not given)	n	n	n	n	n	n	x	x	x
CCCCN1C(=O)/C(=C/C=C/c2ccco2)C(=O)NC1=S	38	n	+	n	89	x	155	47	143	CSN5 deneddyl=n;MMP-2 counter-2=n;Thrombin counter=67
O=c1c2ccccc2nc(-c2ccco2)n1-c1nccs1	n	n	+	n	n	n	n	n	n
O=C(N/N=C/C1C(=O)NC(=S)N(c2ccccc2)C1=O)c1cc(Br)c(O)c(Br)c1 (stereo not given)	n	n	n	n	n	n	x	x	x
O=c1[nH]c(CN2CC=C(c3ccccc3)CC2)nc2cc(C(F)(F)F)ccc12	n	n	+	n	n	n	n	n	n
CC/C(=N\NC(=O)c1ccccc1)c1c(O)n(Cc2ccccc2)c(=O)[nH]c1=O	n	n	n	n	n	n	x	x	x
CNC(=O)Oc1ccc2c(c1)C(=O)c1ccccc1CO2	n	n	+	n	n	n	n	n	n
Cn1cccc1/C=C1/C(=O)NC(=S)N(Cc2ccc(F)cc2)C1=O	n	n	n	n	n	n	x	x	x
O=c1c2ccccc2nc(/C=C/c2ccc(O)cc2)n1-c1ccccc1O	n	n	+	n	n	n	n	n	n
Nc1ccc2ccc3cccc[n+]3c2c1	n	n	n	u	n	n	x	x	x
S=P(Nn1cnnc1)(c1ccc(Br)cc1)c1ccc(Br)cc1	n	n	n	n	n	n	x	x	x
O=C(N/N=C/c1c(O)n(C2CCCCC2)c(=S)[nH]c1=O)c1ccccc1O	n	n	+	x	n	n	53	n	n
CCC(CO)(C(=O)OC1C[N+]2(C)CCC1CC2)c1ccccc1 (stereo not given)	n	n	n	n	n	n	x	x	x
Cc1ccccc1-n1c(O)c(/C=C2/C(c3ccccc3)=Nc3ccccc32)c(=O)[nH]c1=O	n	n	+	n	n	n	n	n	n
Nc1c(C(=O)NCCN2CCOCC2)c2nc3ccccc3nc2n1Cc1ccccc1	n	n	n	n	n	n	x	x	x
CC(C)c1onc(C(=O)N2CCC3(CC2)OCCO3)c1[N+](=O)[O-]	n	n	n	n	n	n	x	x	x
Cc1ccc2c(c1)NP(=S)(Oc1ccccc1)N2 (stereo not given)	n	n	n	x	n	x	x	x	x
O=c1c2ccccc2nc(/C=C/c2ccccc2)n1-c1ccccc1O	n	n	n	n	n	n	x	x	x
COc1ccc(/C=C/C(=O)c2c(O)n(CCC3=CCCCC3)c(=O)[nH]c2=O)cc1OC	n	n	+	n	n	n	active	n	active
CCN(CC)P(=O)(NC(=O)C(Cl)(Cl)Cl)N(CC)CC.[Cl-].[Cl-].[Cl-].[Nd+3]	53!	n	+	n	104!	n	n	n	n
COc1ccc(CCn2c(O)c(C=Nc3ccc(NC(C)=O)cc3)c(=O)[nH]c2=O)cc1OC	n	n	+	n	38	n	n	n	n
CC1=CC(=C2C(=O)NC(=O)NC2=O)C=C(C(F)(F)F)N1C(C)C	n	n	n	n	n	n	x	x	x
COc1ccc(N2C(=O)/C(=C/c3ccc(OC)c(OC)c3)C(=O)NC2=S)cc1	n	n	+	n	n	x	n	n	n
SMILES	HNF4A DNA FP	SENP1 FRET inh	Rpn11 block	UBC9 SUMO inh	CSN inh	TPT1 inhibitor	Rpn11 inh conf	MMP-2 counter-1	Thrombin FP	others
O=C(N/N=C/c1c(O)n(C2CCCCC2)c(=S)[nH]c1=O)c1ccccc1	n	n	+	n	n	n	50	n	n
O=C1NC(=O)C(=Cc2coc3ccccc3c2=O)C(=O)N1	n	n	n	n	n	n	x	x	x
CN1C(=O)NC(=O)/C(=C/c2ccc([N+](=O)[O-])s2)C1=O	n	n	n	n	n	n	x	x	x
CCc1ccccc1N1C(=O)CC(=O)NC1=O	n	n	+	n	n	n	n	n	n
O=C1CC(=O)N(c2ccc(Cl)cc2)C(=O)N1	n	n	n	n	n	n	x	x	x
O=c1[nH]c(=S)n(Cc2ccc(F)cc2)c(O)c1C=NCc1ccc2c(c1)OCO2	n	n	+	n	n	n	n	n	n
O=c1[nH]c(=S)n(Cc2ccc(F)cc2)c(O)c1/C=N/N1CCCCCC1	n	n	+	n	n	n	n	n	n
CC(C)c1ccc(-n2c(O)c(/C=N/NC(=O)c3ccccc3O)c(=O)[nH]c2=S)cc1	n	n	+	66	n	n	53	n	n
CCCCn1c(=O)c(C=Nc2ccc(Cl)cc2)c(O)n(Cc2ccco2)c1=O	n	n	x	n	n	n	x	x	x
CC(C)c1ccc(-n2c(O)c(/C=N/NC(=O)c3ccncc3)c(=O)[nH]c2=O)cc1	n	n	n	n	n	n	x	x	x
CC(C)c1ccc(N2C(=O)CC(=O)NC2=O)cc1	n	n	+	n	n	n	n	n	n
CCOc1ccc(N=Cc2c(O)n(CCc3ccc(OC)c(OC)c3)c(=O)[nH]c2=O)cc1	n	n	n	n	n	n	x	x	x

From PubChem
